bCat KO growth: beta-catenin-lacking colon tumor cell growth suppression. HCT116 beta-catenin knockout viability, CellTiter-Glo, 60 h; hits give low values. viability, % at 10 µM. 1.5% of 140,000 active. AID 818;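 active = viability at or under a set limit, the compound median less 4 SD, cut at about 6% in these data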;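 also: 0% = Hyamine 1622 control at 20 µM and 100% = untreated cell control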
PTEN del growth: PTEN-deleted cell growth suppression | HCT116 PTEN-null viability, CellTiter-Glo, 60 h; hits give low values | viability, % at 10 µM | 1.2% of 140,000 active;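 active = viability at or below a set limit, 4 SD under the median of all tested compounds, cut at about 3.7% in these data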;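 also: PTEN knockout HCT116 line with beta catenin targeted HCT116 as companion control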
H69AR growth 86K: blocks growth of human H69AR lung tumor cells. H69AR lung tumor viability, ATP luminescence, 72 h; hits give low values. viability, % at 10 µM. 6% of 85,000 active. AID 598;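 active = viability at or below 40%; inactive = viability above 40%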;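 also: multidrug resistant small cell line overexpressing MRP-1 efflux transporter; 100% = mean luminescence of untreated control wells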
HUVEC inhibit: blocks proliferation of human endothelial cells | HUVEC proliferation, CellTiter-Glo luminescence, 72 h; hits give low values | viability, % at 10 µM (by protocol) | 1.1% of 86,000 active | AID 648;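 active = viability at or below 30%; inactive = viability above 30%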;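 also: 100% = median luminescence of DMSO-only cell control wells on each plate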
Lung fibro prol: blocks proliferation of human lung fibroblasts; LL 47 human lung fibroblast viability, ATP luminescence; hits give low values; viability, % at 10 µM; 1.1% of 85,000 active;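 active = viability at or below 50% in the single dose screen; inactive = viability above 50%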;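 also: compound exposure lasted 72 h before the ATP readout; 100% = median luminescence of untreated cell-only wells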
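Assay system: human lung fibroblast line LL 47, low passage. Input: 1,150 fibroblasts seeded per well. Times: overnight cell rest, 72 h compound treatment at 37 °C. Evaluation: % viability of median cell-only signal. Technique: luminescent ATP detection, CellTiter-Glo. Control set: cell-only wells, no compound.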
The depositor's hits bear a star; x = no result shown. The entries come from a sample that favours hits as a whole.

SMILES | bCat KO growth | PTEN del growth | H69AR growth 86K | HUVEC inhibit | Lung fibro prol
Cc1cc2cc(C)c3nnc(SCC(=O)N4CCCc5ccccc54)n3c2cc1C | 104.4 | 102.0 | x | x | x
O=C(CCSc1nnc(-c2ccncc2)o1)Nc1cccc2ccccc12 | 74.6 | 73.4 | 36.9* | 90.2 | 88.3
CCCC1=C(C(=O)OCC)C(/C=C/c2ccccc2)n2ncnc2N1 (stereo not drawn) | 30.1 | 31.9 | 18.6* | 62.0 | 43.1*
CC(C)n1cc(NC(=O)c2cc(-c3ccccc3)on2)cn1 | 23.6 | 25.4 | 20.5* | 69.6 | 73.5
Nc1cnc(Br)cc1Br | 103.7 | 96.5 | x | x | x
CCOc1ccc(N(CC(=O)Nc2cccc(Cl)c2)S(=O)(=O)c2c(C)noc2C)cc1 | 28.3 | 22.8 | 30.1* | 80.3 | 73.3
Cc1cc(NC(=O)CSc2nc3ccccc3c(=O)n2Cc2ccc(F)cc2)no1 | 101.7 | 98.7 | 39.6* | 71.6 | 73.9
Oc1cccc2ccc(Nc3ccccn3)nc12 | 1.8* | 1.7* | 0.6* | 2.6* | 54.4
COc1ccc(OCCn2cc(/C(N)=N/O)c3ccccc32)cc1 | 65.9 | 78.8 | 57.9 | 85.3 | 84.3
COc1ccc(C(c2sc3ncnn3c2O)N2CC(C)OC(C)C2)cc1OC (stereo not drawn) | 95.8 | 99.0 | 97.3 | 29.4* | 88.3
Cc1ccc(OCC(=O)N2CCN(c3ccc([N+](=O)[O-])c(N4CCOCC4)c3)CC2)cc1 | 82.9 | 86.3 | x | x | x
CC(C)(C)c1n[nH]c(=S)n(N)c1=O | 95.5 | 98.2 | 96.5 | 88.8 | 91.8
CS(=O)(=O)c1nc(-c2cccs2)cc(C(F)(F)F)n1 | 3.3* | 1.3* | 1.5* | 53.8 | 13.5*
COc1ccc2[nH]c(=O)c(CN(Cc3ccccc3OC)Cc3nnnn3CC3CCCO3)cc2c1 (stereo not drawn) | 78.1 | 62.7 | 60.6 | 93.5 | 90.7
COC(=O)c1ccc(-n2nnnc2SCc2ccccc2OC)cc1 | 28.8 | 43.0 | 37.0* | 88.8 | 97.8
CC(=O)N(C(C)=O)c1c(C#N)c(C)n(-c2ccccc2)c1C(=O)c1ccccc1 | 105.6 | 105.1 | 54.8 | 95.8 | 93.2
Oc1ccc2ccccc2c1/C=N/Nc1nnc(-c2ncc[nH]2)c2ccccc12 | 4.9* | 2.1* | x | x | x
COc1ccc(Cl)cc1NC(=O)C1CSC(c2ccncc2)=N1 (stereo not drawn) | 69.4 | 72.7 | 30.4* | 84.2 | 78.3
Cc1ccc2c(c1)c1c3n2CCN(C(=O)C2CC2)C3CCC1 (stereo not drawn) | 82.8 | 89.5 | 90.6 | 103.7 | 93.3
CCCCCCC1CC(CC(=O)Nc2ccc([N+](=O)[O-])cc2)C(=O)O1 (stereo not drawn) | 78.8 | 77.9 | x | x | x
CCOC(=O)c1c(NC(C)=O)sc2c1CCC(C=NCCCN(CC)CC)=C2Sc1ccccc1 | x | x | 0.7* | 3.2* | 68.6
Cc1ccccc1C(=O)c1cccn1CC(=O)NCc1ccco1 | 85.2 | 91.2 | 90.1 | 89.3 | 96.3
O=C(c1ccc2snnc2c1)N1CCSCC1 | 101.0 | 101.6 | 35.3* | 91.7 | x
COc1ccc(NC(=O)C2CCCN(S(=O)(=O)c3cccc4nonc34)C2)c(OC)c1 (stereo not drawn) | 83.6 | 90.3 | 95.5 | 105.6 | 102.7
COc1cccc(C(=O)N/N=C/C(Br)=C/c2ccccc2)c1 | 2.8* | 1.7* | x | x | x
SMILES | bCat KO growth | PTEN del growth | H69AR growth 86K | HUVEC inhibit | Lung fibro prol
CCC(=O)Nc1c(-c2ccc(OC)cc2)c(=O)c2ccccc2n1C | 93.2 | 88.3 | 101.6 | 103.3 | 95.0
CCSC1=C(C#N)C(c2ccc(C)s2)CC(=O)N1 (stereo not drawn) | x | x | 80.4 | 91.2 | 104.0
CN(Cc1ccccc1)C(=O)CCSc1nc(-c2ccc3c(c2)OCO3)cc(C(F)(F)F)n1 | 69.0 | 62.3 | 76.7 | 95.1 | 104.6
Cc1cc(=O)[nH]c(N=N/C(=N/Nc2ccc(O)cc2)c2ccccc2)n1 | 39.9 | 60.0 | 31.7* | 36.2 | 50.7
O=C(Nc1ccc(N2CCN(C(=O)c3ccco3)CC2)cc1)c1cccc(F)c1 | 54.2 | 50.2 | 30.3* | 82.1 | 98.9
Cc1ccccc1OC(=O)C1C(c2ccccc2)C(C(=O)O)C1c1ccccc1 (stereo not drawn) | 96.8 | 98.8 | 88.0 | 96.3 | 91.0
c1ccc2c(c1)c1ccccc1n1c(-c3ccc4c(c3)OCO4)nnc21 | 93.4 | 85.0 | x | x | x
CC(C)c1ccc2oc(=O)cc(CN3CCN(c4ccc(F)cc4)CC3)c2c1 | 60.4 | 65.2 | 69.1 | 69.8 | 91.5
O=C(C#Cc1cccc([N+](=O)[O-])c1)c1ccccc1 | 8.4 | 3.7* | 2.6* | 61.2 | 48.2*
O=C(Oc1c(Cl)cc(Cl)c2cccnc12)c1cccc([N+](=O)[O-])c1 | 4.4* | 10.1 | x | x | x
CC(C)(C=O)C1=CC(=O)c2ccccc2C1=O | 1.3* | 1.7* | x | x | x
Cc1ccc2cc(CN(CCN3CCCC3)C(=O)Nc3ccccc3)c(=O)[nH]c2c1C | 69.0 | 61.3 | 74.4 | 78.4 | 98.0
CCSc1nc(=O)n(-c2ccccc2)c(C)c1C(C)=S | 99.7 | 103.0 | 94.8 | 96.4 | x
CCn1c(N)c(C(=O)NC)sc1=S | 54.6 | 60.7 | 20.1* | 95.5 | 97.0
CCC(=O)NC(NC(=O)CC)C(Cl)Cl | 97.0 | 95.3 | x | x | x
COc1ccc2c(c1)c1nc3ccccc3nc1n2CC(=O)OC(C)C | 2.3* | 3.7* | 18.5* | 56.8 | 38.7*
CCCn1cnc2c(c1=O)c1nc3ccccc3nc1n2CCC1=CCCCC1 | 94.5 | 96.3 | 72.6 | 75.0 | 97.0
O=C(Oc1cccc2cccnc12)c1cccs1 | 4.1* | 1.9* | 1.6* | 51.7 | 3.4*
CC1(C)Cc2nc3sc4c(=O)n(CC(=O)NCc5ccco5)cnc4c3cc2CO1 | 42.5 | 40.1 | 21.7* | 67.6 | 83.0
CCC(=C(c1ccc(OC)cc1)c1ccc(OC)cc1)c1cn(CC(O)CN2CCN(C)CC2)c2ccccc12 (stereo not drawn) | 2.1* | 1.7* | 1.6* | 3.0* | 21.4*
CC(C)CC(NC(=O)C(NC(=O)C(Cc1ccc(OCc2ccccc2)cc1)NC(=O)OC(C)(C)C)C(C)C)C(N)=O (stereo not drawn) | 5.5* | 12.2 | x | x | x
O=S(=O)(c1ccc2nc(-c3ccccc3)[nH]c2c1)N1CCN(c2ccc(Cl)cc2)CC1 | 0.9* | 0.8* | x | x | x
c1ccc(-c2nc3cc4ccccc4cc3[nH]2)nc1 | 39.6 | 39.9 | 16.2* | 54.5 | 52.4
CCOc1cccc2cc(-c3csc(NC(=O)CCC(=O)N4CCC(C)CC4)n3)c(=O)oc12 | 72.8 | 79.3 | 17.6* | 28.0* | 21.6*
CC(/C=N/Nc1nnc2c(n1)[nH]c1ccccc12)=C\c1ccco1 | 89.0 | 84.7 | 34.5* | 97.5 | 113.7
SMILES | bCat KO growth | PTEN del growth | H69AR growth 86K | HUVEC inhibit | Lung fibro prol
COC(=O)c1sccc1NC(=O)c1c(-c2ccccc2)noc1C | 75.7 | 72.5 | x | x | x
CC(=O)Nc1ccccc1/C=C/c1ccc2c(C)ccc(O)c2n1 | 17.9 | 17.3 | x | x | x
CCCN1Cc2cccc(C(=O)Nc3ccc(N4CCN(CC)CC4)cc3)c2C1=O | x | x | 22.2* | 84.0 | 103.2
CSc1nccc(Nc2ccccc2)c1C#N | 88.3 | 81.5 | 93.2 | 106.8 | 104.1
Cc1[nH]n2c(=O)c3c(nc2c1-c1ccc(Cl)cc1)CCC3 | 14.7 | 16.3 | 25.9* | 45.2 | 72.6
O=S(=O)(/N=C(\Nc1ccc(F)cc1)C(F)(F)F)c1ccccc1 | 84.2 | 85.7 | x | x | x
